Assays:
[1] = biological target: Beta-lactamase (Pseudomonas aeruginosa (strain ATCC 15692 / PAO1 / 1C / PRS 101 / LMG12228)) (UniProt P24735); test: Activity of ampG deficient Pseudomonas aeruginosa PAK AmpC at 50 ug/ml assessed as nitrocefin substrate hydrolysis per mg of protein after 2 hrs by UV spectrophotometry
How it was run: (§1)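 P. aeruginosa cells induced 2 h with […] cefoxitin. Crude sonicated extracts assayed by UV spectrophotometry with 100 μM nitrocefin substrate. Specific activity is nmol nitrocefin hydrolyzed per min per mg protein at 30°C, with protein by BCA against BSA standard. Triplicate inductions, averaged.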

[2] = biological target: Beta-lactamase (Pseudomonas aeruginosa (strain ATCC 15692 / PAO1 / 1C / PRS 101 / LMG12228)) (UniProt P24735); test: Activity of ampG deficient Pseudomonas aeruginosa PAK AmpC harboring pZY0908 conferring resistance to gentamycin at 50 ug/ml assessed as nitrocefin substrate hydrolysis per mg of protein after 2 hrs by UV spectrophotometry; how it was run: as §1
[3] = biological target: Beta-lactamase (Pseudomonas aeruginosa (strain ATCC 15692 / PAO1 / 1C / PRS 101 / LMG12228)) (UniProt P24735); test: Activity of ampG deficient Pseudomonas aeruginosa PAO1 AmpC at 50 ug/ml assessed as nitrocefin substrate hydrolysis per mg of protein after 2 hrs by UV spectrophotometry; how it was run: as §1
[4] = biological target: Beta-lactamase (Pseudomonas aeruginosa (strain ATCC 15692 / PAO1 / 1C / PRS 101 / LMG12228)) (UniProt P24735); test: Activity of ampD, […], ampDh2 deficient Pseudomonas aeruginosa PAO1 AmpC at 50 ug/ml assessed as nitrocefin substrate hydrolysis per mg of protein after 2 hrs by UV spectrophotometry; how it was run: as §1
[5] = biological target: Beta-lactamase (Pseudomonas aeruginosa (strain ATCC 15692 / PAO1 / 1C / PRS 101 / LMG12228)) (UniProt P24735); test: Activity of Pseudomonas aeruginosa PAO1 AmpC at 50 ug/ml assessed as nitrocefin substrate hydrolysis per mg of protein after 2 hrs by UV spectrophotometry; how it was run: as §1
[6] = biological target: Beta-lactamase (Pseudomonas aeruginosa (strain ATCC 15692 / PAO1 / 1C / PRS 101 / LMG12228)) (UniProt P24735); test: Activity of Pseudomonas aeruginosa PAK AmpC at 50 ug/ml assessed as nitrocefin substrate hydrolysis per mg of protein after 2 hrs by UV spectrophotometry; how it was run: as §1
[7] = biological target: Beta-lactamase (Pseudomonas aeruginosa (strain ATCC 15692 / PAO1 / 1C / PRS 101 / LMG12228)) (UniProt P24735); test: Activity of ampG deficient Pseudomonas aeruginosa PAK AmpC harboring pZY0901 conferring resistance to gentamycin at 50 ug/ml assessed as nitrocefin substrate hydrolysis per mg of protein after 2 hrs by UV spectrophotometry; how it was run: as §1
[8] = biological target: Beta-lactamase (Pseudomonas aeruginosa (strain ATCC 15692 / PAO1 / 1C / PRS 101 / LMG12228)) (UniProt P24735); test: Activity of ampD, ampDh2, ampDh3 and ampG deficient Pseudomonas aeruginosa PAO1 AmpC at 50 ug/ml assessed as nitrocefin substrate hydrolysis per mg of protein after 2 hrs by UV spectrophotometry; how it was run: as §1
[9] = biological target: Beta-lactamase (Pseudomonas aeruginosa (strain ATCC 15692 / PAO1 / 1C / PRS 101 / LMG12228)) (UniProt P24735); test: Activity of ampD, ampDh2, ampDh3 and ampG deficient Pseudomonas aeruginosa PAO1 AmpC harboring pZY0901 conferring resistance to gentamycin at 50 ug/ml assessed as nitrocefin substrate hydrolysis per mg of protein after 2 hrs by UV spectrophotometry; how it was run: as §1
[10] = biological target: Beta-lactamase (Pseudomonas aeruginosa (strain ATCC 15692 / PAO1 / 1C / PRS 101 / LMG12228)) (UniProt P24735); test: Activity of Pseudomonas aeruginosa PAO1 AmpC assessed as nitrocefin hydrolyzed per mg of protein at 1 ug/ml by UV spectrophotometry
How it was run: (§2)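 P. aeruginosa cells induced 2 h with cefoxitin (1, 10 or 25 μg/ml; uninduced control). Crude extracts prepared by sonication. β-Lactamase measured by UV spectrophotometry with 100 μM nitrocefin as substrate. Specific activity given as nmol nitrocefin hydrolyzed per min per mg protein at 30°C, with protein by BCA against BSA standard. Triplicate inductions, averaged.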

[11] = biological target: Beta-lactamase (Pseudomonas aeruginosa (strain ATCC 15692 / PAO1 / 1C / PRS 101 / LMG12228)) (UniProt P24735); test: Activity of Pseudomonas aeruginosa PAO1 AmpC assessed as nitrocefin hydrolyzed per mg of protein at 10 ug/ml by UV spectrophotometry; how it was run: as §2
[12] = biological target: Beta-lactamase (Pseudomonas aeruginosa (strain ATCC 15692 / PAO1 / 1C / PRS 101 / LMG12228)) (UniProt P24735); test: Activity of Pseudomonas aeruginosa PAO1 AmpC assessed as nitrocefin hydrolyzed per mg of protein at 25 ug/ml by UV spectrophotometry; how it was run: as §2
[13] = biological target: Beta-lactamase (Pseudomonas aeruginosa (strain ATCC 15692 / PAO1 / 1C / PRS 101 / LMG12228)) (UniProt P24735); test: Activity of Pseudomonas aeruginosa PAK AmpC assessed as nitrocefin hydrolyzed per mg of protein at 1 ug/ml by UV spectrophotometry; how it was run: as §2
[14] = biological target: Beta-lactamase (Pseudomonas aeruginosa (strain ATCC 15692 / PAO1 / 1C / PRS 101 / LMG12228)) (UniProt P24735); test: Activity of Pseudomonas aeruginosa PAK AmpC assessed as nitrocefin hydrolyzed per mg of protein at 10 ug/ml by UV spectrophotometry; how it was run: as §2
[15] = biological target: Beta-lactamase (Pseudomonas aeruginosa (strain ATCC 15692 / PAO1 / 1C / PRS 101 / LMG12228)) (UniProt P24735); test: Activity of Pseudomonas aeruginosa PAK AmpC assessed as nitrocefin hydrolyzed per mg of protein at 25 ug/ml by UV spectrophotometry; how it was run: as §2
[16] = biological target: Beta-lactamase (Pseudomonas aeruginosa (strain ATCC 15692 / PAO1 / 1C / PRS 101 / LMG12228)) (UniProt P24735); test: Activity of ampD, […], ampDh2 deficient Pseudomonas aeruginosa PAO1 AmpC assessed as nitrocefin hydrolyzed per mg of protein at 1 ug/ml by UV spectrophotometry; how it was run: as §2
[17] = biological target: Beta-lactamase (Pseudomonas aeruginosa (strain ATCC 15692 / PAO1 / 1C / PRS 101 / LMG12228)) (UniProt P24735); test: Activity of ampD, […], ampDh2 deficient Pseudomonas aeruginosa PAO1 AmpC assessed as nitrocefin hydrolyzed per mg of protein at 10 ug/ml by UV spectrophotometry; how it was run: as §2
[18] = biological target: Beta-lactamase (Pseudomonas aeruginosa (strain ATCC 15692 / PAO1 / 1C / PRS 101 / LMG12228)) (UniProt P24735); test: Activity of ampD, […], ampDh2 deficient Pseudomonas aeruginosa PAO1 AmpC assessed as nitrocefin hydrolyzed per mg of protein at 25 ug/ml by UV spectrophotometry; how it was run: as §2
[19] = biological target: Beta-lactamase (Pseudomonas aeruginosa (strain ATCC 15692 / PAO1 / 1C / PRS 101 / LMG12228)) (UniProt P24735); test: Activity of ampG deficient Pseudomonas aeruginosa PAO1 AmpC assessed as nitrocefin hydrolyzed per mg of protein at 1 ug/ml by UV spectrophotometry; how it was run: as §2
[20] = biological target: Beta-lactamase (Pseudomonas aeruginosa (strain ATCC 15692 / PAO1 / 1C / PRS 101 / LMG12228)) (UniProt P24735); test: Activity of ampG deficient Pseudomonas aeruginosa PAO1 AmpC assessed as nitrocefin hydrolyzed per mg of protein at 10 ug/ml by UV spectrophotometry; how it was run: as §2
[21] = biological target: Beta-lactamase (Pseudomonas aeruginosa (strain ATCC 15692 / PAO1 / 1C / PRS 101 / LMG12228)) (UniProt P24735); test: Activity of ampG deficient Pseudomonas aeruginosa PAO1 AmpC assessed as nitrocefin hydrolyzed per mg of protein at 25 ug/ml by UV spectrophotometry; how it was run: as §2
[22] = biological target: Beta-lactamase (Pseudomonas aeruginosa (strain ATCC 15692 / PAO1 / 1C / PRS 101 / LMG12228)) (UniProt P24735); test: Activity of ampD, […], ampDh2 and ampG deficient Pseudomonas aeruginosa PAO1 AmpC assessed as nitrocefin hydrolyzed per mg of protein at 25 ug/ml by UV spectrophotometry; how it was run: as §2
[23] = biological target: Beta-lactamase (Pseudomonas aeruginosa (strain ATCC 15692 / PAO1 / 1C / PRS 101 / LMG12228)) (UniProt P24735); test: Activity of ampD, […], ampDh2 and ampG deficient Pseudomonas aeruginosa PAO1 AmpC assessed as nitrocefin hydrolyzed per mg of protein at 10 ug/ml by UV spectrophotometry; how it was run: as §2
[24] = biological target: Beta-lactamase (Pseudomonas aeruginosa (strain ATCC 15692 / PAO1 / 1C / PRS 101 / LMG12228)) (UniProt P24735); test: Activity of ampD, […], ampDh2 and ampG deficient Pseudomonas aeruginosa PAO1 AmpC assessed as nitrocefin hydrolyzed per mg of protein at 1 ug/ml by UV spectrophotometry; how it was run: as §2
[25] = biological target: Beta-lactamase (Pseudomonas aeruginosa (strain ATCC 15692 / PAO1 / 1C / PRS 101 / LMG12228)) (UniProt P24735); test: Activity of ampG deficient Pseudomonas aeruginosa PAK AmpC assessed as nitrocefin hydrolyzed per mg of protein at 25 ug/ml by UV spectrophotometry; how it was run: as §2
[26] = biological target: Beta-lactamase (Pseudomonas aeruginosa (strain ATCC 15692 / PAO1 / 1C / PRS 101 / LMG12228)) (UniProt P24735); test: Activity of ampG deficient Pseudomonas aeruginosa PAK AmpC assessed as nitrocefin hydrolyzed per mg of protein at 10 ug/ml by UV spectrophotometry; how it was run: as §2
[27] = biological target: Beta-lactamase (Pseudomonas aeruginosa (strain ATCC 15692 / PAO1 / 1C / PRS 101 / LMG12228)) (UniProt P24735); test: Activity of ampG deficient Pseudomonas aeruginosa PAK AmpC assessed as nitrocefin hydrolyzed per mg of protein at 1 ug/ml by UV spectrophotometry; how it was run: as §2
[28] = biological target: Beta-lactamase AmpC (Enterobacter cloacae) (UniProt P05364); test: Activity of kanamycin resistant Escherichia coli SNO301-1 AmpC harboring pEC1C carrying ampC, ampR from Enterobacter cloacae at 50 ug/ml assessed as nitrocefin substrate hydrolysis per mg of protein after 2 hrs by UV spectrophotometry
Chain of Beta-lactamase AmpC (Enterobacter cloacae) (P05364 whole entry, looked up): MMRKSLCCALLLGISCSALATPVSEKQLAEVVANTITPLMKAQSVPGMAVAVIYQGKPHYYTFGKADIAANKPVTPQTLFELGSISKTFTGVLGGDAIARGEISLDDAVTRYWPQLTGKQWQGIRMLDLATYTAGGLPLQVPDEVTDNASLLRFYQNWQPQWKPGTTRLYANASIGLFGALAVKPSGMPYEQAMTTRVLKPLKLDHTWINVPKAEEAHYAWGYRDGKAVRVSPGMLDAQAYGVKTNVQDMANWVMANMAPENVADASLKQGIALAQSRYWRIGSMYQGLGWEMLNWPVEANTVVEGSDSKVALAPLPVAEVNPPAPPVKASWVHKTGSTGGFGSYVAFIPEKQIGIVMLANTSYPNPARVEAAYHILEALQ

[29] = biological target: Beta-lactamase AmpC (Enterobacter cloacae) (UniProt P05364); test: Activity of gentamycin resistant Escherichia coli SNO301-1 AmpC harboring pEC1C carrying ampC, ampR from Enterobacter cloacae at 50 ug/ml assessed as nitrocefin substrate hydrolysis per mg of protein after 2 hrs by UV spectrophotometry
[30] = biological target: Beta-lactamase AmpC (Enterobacter cloacae) (UniProt P05364); test: Activity of tetracycline resistant Escherichia coli SNO301-1 AmpC harboring pEC1C carrying ampC, ampR from Enterobacter cloacae at 50 ug/ml assessed as nitrocefin substrate hydrolysis per mg of protein after 2 hrs by UV spectrophotometry

Chain of Beta-lactamase (Pseudomonas aeruginosa (strain ATCC 15692 / PAO1 / 1C / PRS 101 / LMG12228)) (P24735 27-397 limits assumed): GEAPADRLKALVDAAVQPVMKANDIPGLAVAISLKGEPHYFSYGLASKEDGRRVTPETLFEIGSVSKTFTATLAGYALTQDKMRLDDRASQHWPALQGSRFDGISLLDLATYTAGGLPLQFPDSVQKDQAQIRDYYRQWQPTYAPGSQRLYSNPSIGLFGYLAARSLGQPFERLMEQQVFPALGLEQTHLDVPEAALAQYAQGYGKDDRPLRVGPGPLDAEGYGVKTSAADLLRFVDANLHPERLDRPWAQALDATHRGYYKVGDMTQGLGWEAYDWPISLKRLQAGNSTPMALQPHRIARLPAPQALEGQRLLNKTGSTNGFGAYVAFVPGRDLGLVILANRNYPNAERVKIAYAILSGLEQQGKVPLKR

For `CO[C@@]1(NC(=O)Cc2cccs2)C(=O)N2C(C(=O)O)=C(COC(N)=O)CS[C@@H]21`, the Activity [1] was 0 nmol/min, the Activity [2] was 1300 nmol/min and the Activity [3] was 0 nmol/min. It also gave an Activity [4] of 3440 nmol/min, an Activity [5] of 879 nmol/min and an Activity [6] of 1220 nmol/min. It also gave an Activity [7] of 2570 nmol/min, an Activity [8] of 0 nmol/min and an Activity [9] of 8130 nmol/min. For the same molecule, the Activity [10] was 36 nmol/min, the Activity [11] was 165 nmol/min and the Activity [12] was 372 nmol/min. For the same molecule, the Activity [13] was 152 nmol/min, the Activity [14] was 747 nmol/min and the Activity [15] was 1070 nmol/min. The Activity [16] was 2980 nmol/min, the Activity [17] was 3010 nmol/min and the Activity [18] was 3020 nmol/min. It also gave an Activity [19] of 3 nmol/min, an Activity [20] of 10 nmol/min and an Activity [21] of 0 nmol/min. The Activity [22] was 0 nmol/min, the Activity [23] was 8 nmol/min and the Activity [24] was 4 nmol/min. The Activity [25] was 0 nmol/min, the Activity [26] was 5 nmol/min and the Activity [27] was 2 nmol/min. For the same molecule, the Activity [28] was 3600 nmol/min, the Activity [29] was 3250 nmol/min and the Activity [30] was 38 nmol/min.

From ChEMBL document CHEMBL1687785, “ampG gene of Pseudomonas aeruginosa and its role in β-lactamase expression” (2010)
